Legend:
Assay type in all cases: functional
[1] = test system: Aedes aegypti; test: Insecticidal activity against Aedes aegypti
Outline: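 Mosquito larvae were exposed to test compounds and killing was scored. Activity is reported as the LD90 in ng/mL.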

[2] = test system: Lucilia sericata; test: Insecticidal activity against Lucilia sericata
Outline: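 Blowfly larvae were exposed to test compounds and killing was scored. Activity is reported as the LD90 in ng/mL.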

[3] = test system: Ctenocephalides felis; test: Insecticidal activity against Ctenocephalides felis

Compound | LD90 [1] [ng/mL] | LD90 [2] [ng/mL] | LD90 [3] [µg/mL]
C=C(C)[C@H]1C(=O)c2c3c(cc4c5c(n1c24)[C@@]1(C)[C@@H](CC[C@@H]2[C@]1(C)CC[C@]1(O)O[C@H](/C=C(\C)C(=O)O)C[C@@]21C)C5)C1=CC(C)(C)OC(C)(C)[C@H]1[C@@H]3O [NODULISPORIC ACID A1] | 200 | 300 | 5
CC(C)=CCc1c2c(cc3c4c([nH]c13)[C@@]1(C)[C@@H](CC[C@H]3[C@](C)(/C=C/C=C(\C)C(=O)[O-])[C@@H](O)CC[C@@]31C)C4)C1=CC(C)(C)OC(C)(C)[C@H]1[C@@H]2O.[Na+] [NODULISPORIC ACID C SODIUM] | 10000 | 10500 | 10
CN1C(=O)[C@]23C[C@H]4C(C)(C)[C@@]5(C[C@@]41CN2CC[C@@]3(C)O)C(=O)Nc1cc2c(cc15)OC(C)(C)C=CO2 [PARAHERQUAMIDE] | 50000 | 50000 | >100
CC(C)=CCc1c2c(cc3c4c([nH]c13)[C@@]1(C)[C@@H](CC[C@@H]3[C@]1(C)CC[C@]1(O)O[C@H](/C=C(\C)C(=O)[O-])C[C@@]31C)C4)C1=CC(C)(C)OC(C)(C)[C@H]1[C@@H]2O.[Na+] [NODULISPORIC ACID C1] | – | – | >100
CC(C)=CCc1c2c(cc3c4c([nH]c13)[C@@]1(C)[C@@H](CC[C@@H]3[C@]1(C)CC[C@]1(O)O[C@H]([C@H](O)[C@H](C)C(=O)[O-])C[C@@]31C)C4)C1=CC(C)(C)OC(C)(C)[C@H]1[C@@H]2O.[Na+] | – | – | >100
IVERMECTIN | 5 | 40 | 10
C=C(C)[C@H]1C(=O)c2c3c(cc4c5c(n1c24)[C@@]1(C)C(CC[C@H]2[C@](C)(/C=C/C=C(\C)C(=O)O)[C@@H](O)CC[C@@]21C)C5)C1=CC(C)(C)OC(C)(C)C1[C@@H]3O (stereo not given in full) [NOD ACID A] | 500 | 300 | 1
C=C(C)[C@H]1C(=O)c2c3c(cc4c5c(n1c24)[C@@]1(C)[C@@H](CC[C@@H]2[C@]1(C)CC[C@]1(O)O[C@H](C(O)C(C)C(=O)O)C[C@@]21C)C5)C1=CC(C)(C)OC(C)(C)[C@H]1[C@@H]3O (stereo not given in full) [NODULISPORIC ACID A2] | 800 | 600 | 10

Source: ChEMBL document CHEMBL1159336, “Nodulisporic acids C, C1, and C2: a series of D-ring-opened nodulisporic acids from the fungus Nodulisporium sp” (2003)
